Data as given in ChEMBL document CHEMBL1156597, “Structure-activity relationship of kahalalide F synthetic analogues” (J Med Chem, 2008).

Assays:
[1] = Cytotoxicity against human IGROV-ET cells after 48 hrs by SRB assay; type: functional; details: for CC50: read-out: LC50 (the source's name)
Summary of the method: (§1)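 Cells grown in RPMI 1640 with 10% FBS and penicillin/streptomycin at 37 °C and 5% CO₂, trypsinized, then seeded at 5 × 10³/well. After 18 h drug-free attachment, samples in DMSO/EtOH/PBS (0.5:0.5:99) were added for 48 h continuous exposure. Cells were fixed with cold TCA (1 h, 4 °C) and stained with SRB (10 min). Tris-solubilized stain read at 490 nm. Triplicate wells, mean ± SD; GI₅₀ derived.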

[2] = system: LoVo; test: Cytotoxicity against human LoVo cells after 48 hrs by SRB assay; type: functional; details: for CC50: read-out: LC50 (the source's name)
[3] = system: SK-MEL-28; test: Cytotoxicity against human SK-MEL-28 cells after 48 hrs by SRB assay; type: functional, cell-based; details: Homo sapiens, SK-MEL-28, 48 h; for CC50: read-out: LC50 (the source's name); summary of the method: as §1
[4] = system: DU-145; test: Cytotoxicity against human DU145 cells after 48 hrs by SRB assay; type: functional, cell-based; details: Homo sapiens, DU-145, 48 h; for CC50: read-out: LC50 (the source's name); summary of the method: as §1
[5] = system: HT-29; test: Cytotoxicity against human HT29 cells after 48 hrs by SRB assay; type: functional, cell-based; details: Homo sapiens, HT-29, 48 h; read-out: LC50 (the source's name); summary of the method: as §1
[6] = system: K562; test: Cytotoxicity against human K562 cells after 48 hrs by SRB assay; type: functional; details: K562, 48 h; for CC50: read-out: LC50 (the source's name); summary of the method: as §1
[7] = system: SK-BR-3; test: Cytotoxicity against human SKBR3 cells after 48 hrs by SRB assay; type: functional; details: SK-BR-3, 48 h; for CC50: read-out: LC50 (the source's name); for GI50: read-out: GI50; summary of the method: as §1
[8] = system: HeLa; test: Cytotoxicity against human HeLa cells after 48 hrs by SRB assay; type: functional; details: for CC50: read-out: LC50 (the source's name); summary of the method: as §1
[9] = Cytotoxicity against human HeLa-APL cells after 48 hrs by SRB assay; type: functional; summary of the method: as §1
[10] = system: LNCaP; test: Cytotoxicity against human LNcaP cells after 48 hrs by SRB assay; type: functional; details: for CC50: read-out: LC50 (the source's name); summary of the method: as §1
[11] = system: PANC-1; test: Cytotoxicity against human PANC1 cells after 48 hrs by SRB assay; type: functional; details: PANC-1, 48 h, read-out: LC50 (the source's name); summary of the method: as §1
[12] = system: A549; test: Cytotoxicity against human A549 cells after 48 hrs by SRB assay; type: functional, cell-based; details: Homo sapiens, A549, 48 h; summary of the method: as §1
[13] = Cytotoxicity against human IGROV cells after 48 hrs by SRB assay; type: functional; details: for CC50: read-out: LC50 (the source's name); summary of the method: as §1

Compound	CC50 [1] [µM]	GI50 [2] [µM]	TGI [2] [µM]	CC50 [2] [µM]	CC50 [3] [µM]	CC50 [4] [µM]	CC50 [5] [µM]	GI50 [6] [µM]	TGI [6] [µM]	CC50 [6] [µM]	CC50 [7] [µM]	CC50 [8] [µM]	LC50 (concentration giving 50% net cell kill) [9] [µM]	GI50 [10] [µM]	TGI [10] [µM]	CC50 [10] [µM]	CC50 [11] [µM]	LC50 [12] [µM]	CC50 [13] [µM]	TGI [7] [µM]	also measured
C/C=C1\NC(=O)[C@H](Cc2ccccc2)NC(=O)[C@@H](C(C)C)NC(=O)[C@@H]([C@H](C)CC)NC(=O)[C@H](NC(=O)[C@H](NC(=O)[C@H](CCCN)NC(=O)[C@H]2CCCN2C(=O)[C@H](NC(=O)CNC(=O)[C@@H](NC(=O)[C@H](NC(=O)CCCC(C)C)C(C)C)[C@@H](C)O)C(C)C)[C@H](C)CC)[C@H](C)OC(=O)[C@H](C(C)C)NC1=O	0.722	10.7	9.72	4.92	1.48	1.7	0.911	2.57	3.12	2.5	2.85	1.07	1.36	3.05	3.32	1.58	2.6	1.96	0.649	–	–
C/C=C1\NC(=O)[C@H](Cc2ccccc2)NC(=O)[C@@H](C(C)C)NC(=O)[C@@H]([C@H](C)CC)NC(=O)[C@H](NC(=O)[C@H](NC(=O)[C@H](CCCN)NC(=O)[C@H]2CCCN2C(=O)[C@H](NC(=O)[C@@H](NC(=O)[C@@H](NC(=O)[C@H](NC(=O)CCCC(C)C)C(C)C)[C@@H](C)O)C(C)C)C(C)C)[C@H](C)CC)CNC(=O)[C@H](C(C)C)NC1=O	0.71	11.5	9.55	4.84	1.46	1.67	0.895	–	–	2.46	2.81	1.05	1.34	–	–	1.55	2.56	1.93	0.637	8.04	GI50 [7]: 8.66 µM
C/C=C1\NC(=O)[C@H](Cc2ccccc2)NC(=O)[C@@H](C(C)C)NC(=O)[C@@H]([C@H](C)CC)NC(=O)[C@H](NC(=O)[C@H](NC(=O)[C@H](CCCN)NC(=O)[C@H]2CCCN2C(=O)[C@H](NC(=O)[C@@H](NC(=O)[C@@H](NC(=O)[C@H](NC(=O)CCCCCCCCCCCCCCCCCCC)C(C)C)[C@@H](C)O)C(C)C)C(C)C)[C@H](C)CC)[C@H](C)OC(=O)[C@H](C(C)C)NC1=O	1.21	–	–	0.96	0.432	2.03	0.877	–	–	0.91	0.865	0.477	2.03	–	–	0.296	0.423	0.383	1.23	–	GI50 [3]: 0.905 µM; GI50 ([3]; read-out: GI50): 1.89 µM; GI50 [12]: 0.85 µM; GI50 ([12]; read-out: GI50): 1.88 µM
C/C=C1\NC(=O)[C@H](Cc2ccccc2)NC(=O)[C@@H](C(C)C)NC(=O)[C@@H]([C@H](C)CC)NC(=O)[C@H](NC(=O)[C@H](NC(=O)[C@H](CCCN)NC(=O)[C@H]2CCCN2C(=O)[C@H](NC(=O)[C@H](C)NC(=O)[C@@H](NC(=O)[C@H](NC(=O)CCCC(C)C)C(C)C)[C@@H](C)O)C(C)C)[C@H](C)CC)[C@H](C)OC(=O)[C@H](C(C)C)NC1=O	0.599	2.68	2.83	2.99	1.47	1.68	0.665	4.32	4.93	2.48	2.17	1.06	1.35	2.8	3.3	1.57	2.58	1.94	0.533	2.96	GI50 [1]: 0.863 µM; GI50 ([1]; read-out: GI50): 1.25 µM; TGI [3]: 3.07 µM; GI50 ([3]; read-out: GI50): 3.45 µM; TGI [4]: 3.87 µM; GI50 ([4]; read-out: GI50): 3.9 µM; GI50 [7]: 3.25 µM; GI50 [8]: 3.1 µM; TGI [8]: 2.83 µM; GI50 [9]: 3.27 µM; TGI [9]: 3.1 µM; TGI [12]: 4.31 µM; GI50 ([12]; read-out: GI50): 3.73 µM; GI50 [13]: 0.934 µM; GI50 ([13]; read-out: GI50): 2 µM
